# Compound activity from PubChem.
# Shown are actives, neighbours in structure and some others; about 1.2% of the full set was active somewhere.
# Runt-SMMHC FRET: inhibitors of human RUNX1 Runt domain binding to CBFb-SMMHC; hit rate 0.74% among 220,000; Cerulean-Runt/Venus-CBFb-SMMHC FRET ratio 530/480, 1 h; Q01196+Q13951; inhibition, % at 20 µM;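 active means mean inhibition across duplicate retests at 20 µM reaching about 50%, limit read from the data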;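 further: 0% = DMSO wells and 100% = wells with excess untagged CBFb-SMMHC; inhibitors lower the FRET ratio by blocking Runt binding to CBFb-SMMHC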
# Target sequence (Q01196 whole entry, looked up, the tested form may be a part): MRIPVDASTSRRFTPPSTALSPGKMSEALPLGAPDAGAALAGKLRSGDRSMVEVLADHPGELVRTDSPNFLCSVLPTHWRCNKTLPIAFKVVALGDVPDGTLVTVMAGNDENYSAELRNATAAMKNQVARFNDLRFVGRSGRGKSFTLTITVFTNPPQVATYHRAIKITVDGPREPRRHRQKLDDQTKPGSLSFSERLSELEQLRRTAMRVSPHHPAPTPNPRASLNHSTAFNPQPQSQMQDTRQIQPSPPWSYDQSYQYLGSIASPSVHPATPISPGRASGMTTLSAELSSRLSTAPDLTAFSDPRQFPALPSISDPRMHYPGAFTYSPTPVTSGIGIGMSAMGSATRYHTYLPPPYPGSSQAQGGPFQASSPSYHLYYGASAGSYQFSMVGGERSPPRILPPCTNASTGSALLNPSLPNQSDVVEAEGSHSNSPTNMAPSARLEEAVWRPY
# Target sequence (Q13951 whole entry, looked up, the tested form may be a part): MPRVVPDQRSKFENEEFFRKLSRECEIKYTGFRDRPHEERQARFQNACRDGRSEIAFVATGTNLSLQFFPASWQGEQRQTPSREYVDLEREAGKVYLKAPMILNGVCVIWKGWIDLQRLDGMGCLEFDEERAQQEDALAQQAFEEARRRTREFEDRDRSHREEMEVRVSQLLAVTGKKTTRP
# RanGTP-Impb inh: inhibitors of RanGTP-importin-beta interaction, primary screen, biochemical, FRET, CFP-Ran, YFP-importin-beta, homogeneous. cell-free CFP-Ran/YFP-importin-beta FRET ratio. inhibition, % (test concentration not listed). hit rate 1.1% among 300,000. AID 2216;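 active means more than half of the replicate wells show a fall in the fluorescence ratio signal beyond about 16%, limit read from the data, passing the limit was not always enough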;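 further: 0% = DMSO wells and 100% = Ran loaded with GDP instead of GTP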
# Runt-CBFb FRET: Runt domain-CBFb interaction inhibition; Q01196+Q13951; hit rate 0.46% among 220,000; Cerulean-Runt/Venus-CBFb FRET ratio 530/480, 1 h; inhibition, % at 20 µM;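 active means inhibition over about 50% at 20 µM in the single-dose screen, limit read from the data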;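 further: 0% = DMSO wells and 100% = excess unlabeled CBFb competitor control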
#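 Measured by: fluorescence energy transfer, 422 nm excitation, 530/480 nm emission; Assay system: Cerulean-Runt domain; Medium: Tris pH 7.5 buffer with BSA; Measure: loss of energy transfer signal; Controls: 5 µM unlabeled CBFb as full-inhibition high control; Incubation: protein complex preformed 1 h, compound exposure 1 h, room temperature, dark.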
# CaV13 FRET inh: Disruptors of the CACNA1D IQ motif to Ca2+-dependent inactivation inhibitor domain association, primary screening, Förster resonance energy transfer in intact living …; hit rate 0.098% among 340,000; AID 743397; HEK cells, CFP/YFP FRET ICDI-IQ, plate reader, 10 min; percent FRET-ratio fall versus neutral wells; inhibition, % at 12.3 µM;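 active means mean replicate inhibition of at least 30% and at least 1% of replicates passing that level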;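 further: 0% = median of the neutral control wells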
# Numbers without * were called inactive; ? = inconclusive; nt = not tested or not shown; + = active, no number.
SMILES,Runt-SMMHC FRET,RanGTP-Impb inh,Runt-CBFb FRET,CaV13 FRET inh
CN(C)c1ccc(/C=C(\C#N)C(=O)NCc2ccco2)cc1,58.5*,?,90.3*,nt
CCN(CC(=O)Nc1ccc2c(c1)OCCO2)C(=O)CN1C(=O)NC(C)(c2ccc(C)cc2)C1=O (centres undefined),nt,nt,nt,-21.2
Cc1ccc[n+](-c2nc3ccccc3nc2C(=C=[N-])C#N)c1,-2.4,-3.4,-15.9,-1.9
Cc1cc(OCc2ccc(C(=O)n3cccn3)o2)ccc1Cl,-11.9,66.5*,1.3,nt
CC1CCN(c2nc3c(c(=O)[nH]c(=O)n3C)n2CCSc2nc3ccccc3o2)CC1,3.2,-2.5,-1.3,nt
O=C(N/C=C/c1ccccc1)c1ccccc1,nt,2.5,nt,-5.1
CCOc1ccc(N=c2oc3cc(O)ccc3cc2C(=O)NCC2CCCO2)cc1 (centres undefined),105.5*,184.1*,120.9*,22.9
CCOc1ccccc1N=c1oc2cc(O)ccc2cc1C(=O)NCC1CCCO1 (centres undefined),58.7*,180.4*,52.6*,32.8*
O=C(O)[C@@H]1CCCN1S(=O)(=O)c1cccc(S(=O)(=O)N2CCC[C@H]2C(=O)O)c1,nt,?,nt,68.3*
COc1ccc(CN2CCN(c3ccccc3OC)CC2)cc1OC,nt,-0.4,nt,-21.0
Oc1c(Cl)cc(Cl)cc1/C=N/NC(=S)NC1CC2C=CC1C2 (centres undefined),90.1*,9.0,11.9,-5.4
CC1=C(C(=O)Nc2ccccc2)C(c2ccc3c(c2)OCO3)C2=C(CCCC2=O)N1 (centres undefined),-4.8,1.0,0.8,-5.2
Cc1ccc(NC(=O)Nc2ccnc(-c3cccnc3)n2)cc1,-3.6,-0.3,2.0,42.8*
O=C(N/N=C/c1sc(=O)[nH]c1-[n+]1ccccc1)c1ccccc1[O-],-12.8,-4.1,2.1,-4.7
COCCn1c2nc(=O)n(-c3ccccc3)c(=O)c-2nc2ccccc21,nt,nt,nt,-59.2
CC1Cc2cc(S(=O)(=O)NCc3ccccc3)ccc2N1C(=O)C1CCC1 (centres undefined),nt,0.8,nt,-14.5
CCn1cc(C2C(C(=O)Nc3cc(C)ccn3)=C(C)NC3=C2C(=O)CC(C)(C)C3)c(C)n1 (centres undefined),69.0*,3.3,28.5,-1.3
CCOC(=O)c1sc(Nc2ccccc2)nc1C,-0.8,-1.4,-3.6,-1.5
Cc1ccc2c(cnn2C(=O)CCCC(=O)NCc2ccc(Cl)cc2)c1,nt,26.1*,nt,-5.5
N#CC1=C(N)SC(N)=C(C#N)C1CCC1CCCCC1,35.0,50.5*,21.9,nt
Cc1cccc(/C=C(\C(=O)C(=O)O)c2ccc3ccccc3n2)c1,73.1*,28.5*,23.7,-4.9
CCc1cc(=O)oc2cc(C)c(CN3CCCC3)c(O)c12,-20.6,-7.1,-4.1,-5.4
COC(=O)c1c(C)oc(C)c1S(=O)(=O)N1CCCC1,0.6,-1.6,0.0,-4.9
CCc1noc(C)c1C(=O)OCC(=O)Nc1ncc(Cl)cc1Cl,nt,1.7,nt,-11.1
COc1cccc(/C(O)=C/c2nc3ccc(C(=O)NCCc4cccc(C)c4)cc3[nH]c2=O)c1,-54.0,43.3*,-3.9,-4.9
SMILES,Runt-SMMHC FRET,RanGTP-Impb inh,Runt-CBFb FRET,CaV13 FRET inh
COc1cc(C2NC(=O)NC(C)=C2C(=O)OCc2ccc(C)cc2)cc(OC)c1O (centres undefined),2.4,66.2*,-3.1,-2.5
O=C(NCC#CCOCc1ccccc1)c1ccccc1,1.3,-2.1,0.5,37.3*
CCN(CC)c1ccc(NC(=O)C2CCCN(S(=O)(=O)c3cccnc3)C2)c(C)c1 (centres undefined),14.2,0.4,13.6,-2.3
Cc1cc(C(=O)N2CCC2(C)C(=O)Nc2cc(C(C)(C)C)nn2C)nn1C (centres undefined),nt,nt,nt,-9.5
CC1(C)CC(=O)C/C(=N/NC(=O)c2ccc(-c3ccccc3)cc2)C1,-5.4,24.3*,-1.3,-4.6
CCCN1C(=O)/C(=C/c2c(NCCCOCC)nc3c(C)cccn3c2=O)SC1=S,-30.4,nt,-5.8,-9.5
O=C(NCc1ccc2c(c1)OCO2)c1cc(-c2cc(Cl)ccc2O)n[nH]1,-2.6,-1.0,0.1,-1.5
Cc1cccc(S(=O)(=O)N2CCC[C@H]2C(=O)N2CCC[C@@H]2C(=O)NCc2ccccc2)c1,nt,nt,nt,-5.8
Cc1noc(C)c1-c1ccc(C(=O)NCCc2ccccc2)c2occc12,nt,nt,nt,40.4*
COC(/C=C/Nc1ccc(Cl)cc1)=C(C#N)C#N,3.7,26.7*,0.3,-3.9
CCCN1CCc2c(sc(NC(=O)CCS(=O)(=O)c3ccccc3)c2C(N)=O)C1,nt,152.6*,nt,nt
O=c1cc(CSc2nc3ccccc3c(=O)[nH]2)c2ccc(O)cc2o1,51.9*,6.5,21.1,-5.7
COc1cc(Cl)ccc1OCc1cc(C(=O)N[C@H]2CCCCNC2=O)no1,nt,-2.1,nt,-15.3
COc1cc(SC)ccc1C(=O)NCC1CCCO1 (centres undefined),-6.0,1.1,0.1,-4.7
N#CC(C#N)=C/C=C(\Nc1ccc(Cl)cc1)c1ccc(Cl)cc1,-1.6,65.8*,11.0,-3.9
CCO[C@@H]1OC(C(=O)N2CCN(Cc3ccccc3)CC2)=C[C@H](c2csc3ccccc23)[C@H]1CCCO,-3.3,?,-2.8,-3.1
CCOc1ccc2nc(NCCNC(=O)Nc3ccccc3)c(C#N)cc2c1,25.4,86.4*,7.7,-10.5
CCOC(=O)c1c2ccc(OCC(=O)N/N=C/c3ccc(Cl)cc3)cc2n2ccccc12,-61.7,41.2*,nt,-15.5
Cc1cccc(N2CCN(C(=O)Cn3sc4nc(C)cc(C)c4c3=O)CC2C)c1 (centres undefined),73.9*,2.0,-20.5,nt
CCN(CC(=O)Nc1c(F)cccc1F)C(=O)C1CC(=O)N(c2ccccc2OC)C1 (centres undefined),nt,1.5,nt,-11.3
c1ccc2c(c1)ncc1cccn12,5.1,-0.7,-1.1,nt
CCOc1ccc2nc(NCCNC(=S)NCCCN(C)C)c(C#N)cc2c1,92.3*,93.3*,18.6,+
COc1ccc(NC(=O)c2cc(C3CCCCN3S(=O)(=O)c3cccs3)on2)c(C)c1 (centres undefined),nt,nt,nt,-10.0
COc1cccc(/C(O)=C/c2nc3ccc(C(=O)NCCc4ccc(Cl)cc4)cc3[nH]c2=O)c1,10.2,31.6*,-11.0,-3.6
Cc1ccc(N(C)c2nc(N)nc(N)c2N=O)cc1,nt,nt,nt,-50.0
SMILES,Runt-SMMHC FRET,RanGTP-Impb inh,Runt-CBFb FRET,CaV13 FRET inh
CC1(OC(=O)C2CCCC2)C(=O)C=C2C=C(c3ccsc3)N(C(CO)CO)C=C2C1=O (centres undefined),28.3,17.7*,2.9,-5.8
O=C(CSCC(=O)OCC(=O)N1CCN(C(=O)c2ccco2)CC1)Nc1ccc(Cl)cc1,nt,nt,nt,-5.0
CC1=C(C(=O)Nc2cc(C)ccn2)C(c2ccc(C)cc2)C2=C(CCCC2=O)N1 (centres undefined),50.8*,-4.2,18.0,nt
Cc1ccccc1S(=O)(=O)N1CCCc2nc(-c3ccc(Br)cc3)ccc21,nt,nt,nt,-4.2
O=c1cc(N2CCc3ccccc3C2)[nH]c(=O)n1-c1ccccc1Cl,27.3,79.6*,16.3,-5.3
Nc1nonc1C(=O)NCCNCc1ccccc1OCc1ccc(F)cc1,-1.5,17.9*,0.8,-6.1
